# Assay results pooled from the literature.
# Compare with care: the assays were run in different laboratories.
# Cell line: MCF7
# Effect on: cell growth or viability
SMILES,technique,concentration,time,endpoint,result
Cc1n[nH]c2ccc3nc(-c4ccc(C(=O)NCCN(C)C)cc4F)c4c(c3c12)CCCC4,,,72 h,GI50,0.99 µM
O=C(NCc1cn(Cc2ccc(Br)cc2)nn1)Nc1ccc(Cl)cc1,CCK-8,50 µM,48 h,viability,89.8%
COc1ccc(NC(=O)Nc2cccc(-c3cn(Cc4ccccc4C)nn3)c2)cc1,CCK-8,50 µM,48 h,viability,94.8%
O=C(NCc1cn(Cc2ccc(Br)cc2)nn1)Nc1ccccc1Br,CCK-8,50 µM,48 h,viability,84.7%
CCOc1ccc(-c2cc(C(=O)O)c(-c3ccc(Cl)cc3)o2)cc1,MTT,,48 h,EC50,170 µM
CCCS(=O)(=O)Oc1ccc(C=NNC(=O)c2nc3ccccc3s2)cc1,MTT,100 µM,48 h,cell death,46.6%
O=C(NCc1cn(Cc2ccc(Cl)cc2)nn1)Nc1ccc(Cl)cc1,CCK-8,50 µM,72 h,viability,83.3%
COc1cccc2c1C(=O)c1c(O)c3c(c(O)c1C2=O)C[C@@](O)(C(=O)CO)C[C@@H]3O[C@H]1C[C@H](N)[C@H](O)[C@H](C)O1,MTT,,48 h,IC50,3.1 µM
C[C@H](Nc1ccc2c(c1)OCCn1cc(N3C(=O)OC[C@H]3C(F)F)nc1-2)C(N)=O,ATP luminescence,,5 days,EC50,0.129 µM
O=C(NN=Cc1ccc(O)cc1)c1nc2ccccc2s1,MTT,100 µM,48 h,cell death,38.1%
O=C(NCc1cn(Cc2cccc(Cl)c2)nn1)Nc1ccc(Cl)cc1,CCK-8,50 µM,48 h,viability,82%
Cc1n[nH]c2ccc3nc(-c4ccc(C(=O)NCCN(C)C)cc4)c4c(c3c12)CCCCC4,,,72 h,GI50,5.25 µM
O=C(Nc1cccc(-c2cn(Cc3ccc(Cl)cc3)nn2)c1)Nc1ccccc1Br,CCK-8,50 µM,48 h,viability,89.5%
CN(C)CCNC(=O)c1ccc(-c2nc3ccc4[nH]ncc4c3c3c2CCCCC3)c(F)c1,,,72 h,GI50,3.31 µM
NCCCCC(=O)Nc1ccccc1/N=c1\cc(-c2ccc3c(c2)OCO3)oc2ccccc12,CCK-8,1 µM,,inhibition,-4.92%
COc1ccc(NC(=O)Nc2ccc(-c3cn(Cc4ccc(C)cc4)nn3)cc2)cc1,CCK-8,50 µM,72 h,viability,87.4%
CN(C)CCNC(=O)c1ccc(-c2nc3ccc4[nH]ncc4c3c3c2CCCCC3)cc1,,,72 h,GI50,3.32 µM
O=C(Nc1ccc(Cl)cc1)Nc1ccc(-c2cn(Cc3ccc(Br)cc3)nn2)cc1,CCK-8,50 µM,72 h,viability,97.8%
Nc1nc2ccc(-c3c/c(=N\c4ccccc4NC(=O)CCN4CCOCC4)c4ccccc4o3)cc2o1,CCK-8,1 µM,,inhibition,7.35%
O=c1[nH]cc(F)c(=O)[nH]1,MTT,100 µM,48 h,cell death,71.2%
COc1ccc(NC(=O)NCc2cn(Cc3ccc(Cl)cc3)nn2)cc1,CCK-8,50 µM,72 h,viability,95.3%
CN(C)CCNC(=O)c1ccc(-c2nc3ccc4[nH]ncc4c3c3c2CCCC3)c(F)c1,,,72 h,GI50,3.32 µM
NCCC(=O)Nc1cccc(/N=c2\cc(-c3ccc4c(c3)OCO4)oc3ccccc23)c1,CCK-8,1 µM,,inhibition,15.7%
COc1ccc(NC(=O)Nc2ccc(-c3cn(Cc4cccc(Cl)c4)nn3)cc2)cc1,CCK-8,50 µM,48 h,viability,95.4%
COc1cc(C=NNC(=O)c2nc3ccccc3s2)ccc1O,MTT,100 µM,48 h,cell death,16.6%
COc1ccc(NC(=O)NCc2cn(Cc3ccc(Br)cc3)nn2)cc1,CCK-8,50 µM,48 h,viability,87.8%
CC(C)(C)[C@H](N)C(=O)Nc1ccccc1/N=c1\cc(-c2ccc3c(c2)OCCO3)oc2cc(F)ccc12,CCK-8,1 µM,,inhibition,9.85%
COc1cccc2c1C(=O)c1c(O)c3c(c(O)c1C2=O)C[C@@](O)(C(=O)CO)C[C@@H]3O[C@H]1C[C@H](N)[C@H](O)[C@H](C)O1,MTT,,24 h,IC50,5.93 µM
O=C(Nc1ccccc1/N=c1\cc(-c2ccc3c(c2)OCO3)oc2ccccc12)N1CCNCC1,CCK-8,1 µM,,inhibition,13.5%
O=C(Nc1ccc(Cl)cc1)Nc1cccc(-c2cn(Cc3ccc(Cl)cc3)nn2)c1,CCK-8,50 µM,72 h,viability,98.2%
NCCC(=O)Nc1ccccc1/N=c1\cc(-c2ccc3nc(N)oc3c2)oc2ccc(O)cc12,CCK-8,1 µM,,inhibition,12.1%
COc1ccc(NC(=O)Nc2cccc(-c3cn(Cc4ccc(C)cc4)nn3)c2)cc1,CCK-8,50 µM,72 h,viability,104%
O=C(Nc1cccc(-c2cn(Cc3ccc(Br)cc3)nn2)c1)Nc1ccccc1Br,CCK-8,50 µM,48 h,viability,89.7%
COc1ccc(NC(=O)Nc2ccc(-c3cn(Cc4ccc(Cl)cc4)nn3)cc2)cc1,CCK-8,50 µM,48 h,viability,95.1%
COCCC(=O)Nc1ccccc1/N=c1\cc(-c2ccc3nc(N)oc3c2)oc2ccccc12,CCK-8,1 µM,,inhibition,7.99%
COc1ccc(NC(=O)Nc2cccc(-c3cn(Cc4cccc(Cl)c4)nn3)c2)cc1,CCK-8,50 µM,48 h,viability,103%
NCCC(=O)Nc1ccc(/N=c2\cc(-c3ccc4c(c3)OCO4)oc3ccccc23)cc1,CCK-8,1 µM,,inhibition,6.42%
